Measurements from ChEMBL document CHEMBL4732211, “Multifunctional agents based on benzoxazolone as promising therapeutic drugs for diabetic nephropathy” (Eur J Med Chem, 2021).
pIC50: −log10 of the molar value. Activity calls are given as the source filed them. The calls are words filed in the database; no cut-off is given here.

Key:
Mus musculus [1] = test: Antidiabetic activity in STZ-induced Kunming mouse model of diabetes assessed as reduction in blood glucose level at 160 mg/kg, po administered daily via gavage for 8 weeks and measured at week 8; type: functional; conditions: 1344 h
Mus musculus [2] = test: Antioxidant activity in STZ-induced diabetic Kunming mouse assessed as reduction in liver MDA level at 80 mg/kg, po administered QD via gavage for 4 weeks and measured at 6 hrs post-final drug dose relative to STZ-treated group; type: functional; conditions: 672 h
Mus musculus [3] = test: Antioxidant activity in STZ-induced diabetic Kunming mouse assessed as increase in SOD level in kidney at 160 mg/kg, po administered daily via gavage for 8 weeks and measured at 6 hrs post-final drug dose; type: functional
Mus musculus [4] = test: Reno-protective activity in STZ-induced Kunming mouse model of diabetes assessed as reduction in albumin to creatinine ratio at 80 mg/kg, po administered daily via gavage for 8 weeks; type: functional; conditions: 1344 h
Mus musculus [5] = test: Antidiabetic activity in STZ-induced Kunming mouse model of diabetes assessed as reduction in blood glucose level at 80 mg/kg, po administered daily via gavage for 8 weeks and measured at week 4; type: functional; conditions: 672 h, time 4 weeks
Mus musculus [6] = test: Reno-protective activity in STZ-induced Kunming mouse model of diabetes assessed as reduction in urinary total protein excretion at 80 mg/kg, po administered QD via gavage for 4 weeks and measured at week 2 to 4; type: functional, organism-based; conditions: time 2-4 weeks
Mus musculus [7] = test: Antidiabetic activity in STZ-induced Kunming mouse model of diabetes assessed as improvement in glucose tolerance at 80 mg/kg, po QD administered via gavage and measured for 120 mins by intraperitoneal GTT
[8] = molecular target: Aldo-keto reductase family 1 member B1 (Rattus norvegicus) (UniProt P07943); test: Noncompetitive inhibition of Wistar rat lens ALR2 at 0.025 mM using varying level of D,L-glyeraldehyde as substrate in presence of NADPH by double reciprocal plot analysis; type: tissue-based
In short: (§1)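 Rat ALR2 kinetics run under the assay conditions with inhibitor at 10 and 5 nM. Either D,L-glyceraldehyde varied (7.5-0.94 mM) with cofactor 0.025 mM, or NADPH varied (25-3.125) with glyceraldehyde 2.5 mM. Mode assigned from double-reciprocal plots.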

Mus musculus [9] = test: Reno-protective activity in STZ-induced Kunming mouse model of diabetes assessed as urinary total protein excretion at 80 mg/kg, po administered daily via gavage for 8 weeks and measured at week 4 relative to control; type: functional; conditions: time 4 weeks
HEK-293T = test: Cytotoxicity against human HEK293T cells at 25 to 200 uM measured after 24 hrs by MTT assay; type: cell-based; conditions: dose 25-200 µM
In short: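 293T cells seeded at 1×10^5/well and exposed to 25, 50, 100 and 200 for 24 h at 37 °C; viability by MTT kit.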

Mus musculus [10] = test: Antioxidant activity in STZ-induced diabetic Kunming mouse assessed as reduction in liver MDA level at 80 mg/kg, po administered daily via gavage for 8 weeks and measured at 6 hrs post-final drug dose relative to normal group; type: functional; conditions: 1344 h
Mus musculus [11] = test: Reno-protective activity in STZ-induced Kunming mouse model of diabetes assessed as glomerular atrophy and inflammatory cell infiltration at 160 mg/kg, po administered daily via gavage for 8 weeks by H and E staining based histological analysis; type: functional, organism-based
[12] = Inhibition of polyol pathway in STZ-induced Kunming mouse model of diabetes assessed as decrease in sorbitol level in kidney cortex at 160 mg/kg, po administered daily via gavage for 8 weeks and measured at 6 hrs post-final drug dose by fluorospectrophotometric analysis; type: functional; conditions: 1344 h
Mus musculus [13] = test: Antidiabetic activity in STZ-induced Kunming mouse model of diabetes assessed as reduction in blood glucose level at 160 mg/kg, po administered daily via gavage for 8 weeks and measured at week 2; type: functional; conditions: 336 h, time 2 weeks
Mus musculus [14] = test: Antidiabetic activity in STZ-induced Kunming mouse model of diabetes assessed as reduction in blood glucose level at 80 mg/kg, po administered daily via gavage for 8 weeks and measured at week 2; type: functional; conditions: 336 h, time 2 weeks
Brain = test: Antioxidant activity in rat brain assessed as inhibition of lipid peroxidation at 50 to 100 uM by TBARS assay; type: functional, tissue-based; conditions: dose 50-100 µM
In short: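 Rat brain freshly homogenized in ice-cold saline and centrifuged; supernatant protein measured by Coomassie. Hydroxyl radical-driven lipid peroxidation read as MDA/TBARS with a commercial kit.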

[15] = molecular target: Aldo-keto reductase family 1 member B1 (Rattus norvegicus) (UniProt P07943); test: Uncompetitive inhibition of Wistar rat lens ALR2 at 2.5 mM using D,L-glyeraldehyde as substrate in presence of varying levels of NADPH by double reciprocal plot analysis; type: tissue-based; in short: as §1
[16] = molecular target: Aldo-keto reductase family 1 member B1 (Rattus norvegicus) (UniProt P07943); test: Potency index, ratio of IC50 of epalrestat to IC50 of compound for inhibition of Wistar rat lens ALR2 using D,L-glyceraldehyde and NADPH as substrate preincubated for 10 mins followed by substrate addition and measured for 4 mins by spectrophotometric analysis; type: tissue-based; conditions: time 14.0 min
In short: (§2)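 Aldose reductases (ALR2, ALR1) prepared from Wistar rats (200-250 g). NADPH loss followed at 340 nm for 4 min after substrate start, following 10 min preincubation. ALR2: pH 6.2 phosphate, 30 °C, NADPH 0.10 mM, D,L-glyceraldehyde 10 mM. ALR1: pH 7.2, 37 °C, NADPH 0.12 mM, D-glucuronate 20 mM. 0.5% DMSO; non-enzymatic rate subtracted. IC50 from log dose-response with ≥3 concentrations (20-80% inhibition), triplicate.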

Mus musculus [17] = test: Antidiabetic activity in STZ-induced Kunming mouse model of diabetes assessed as reduction in blood glucose level at 80 mg/kg, po administered daily via gavage for 8 weeks and measured at week 8; type: functional; conditions: 1344 h
Mus musculus [18] = test: Antioxidant activity in STZ-induced diabetic Kunming mouse assessed as increase in GSH level in kidney at 160 mg/kg, po administered daily via gavage for 8 weeks and measured at 6 hrs post-final drug dose by microplate reader analysis; type: functional
Mus musculus [19] = test: Reno-protective activity in STZ-induced Kunming mouse model of diabetes assessed as normal kidney structure at 80 mg/kg, po administered QD via gavage for 4 weeks by H and E staining based histological analysis; type: functional, organism-based
[20] = Inhibition of polyol pathway in STZ-induced Kunming mouse model of diabetes assessed as decrease in sorbitol level in kidney cortex at 80 mg/kg, po administered daily via gavage for 8 weeks and measured at 6 hrs post-final drug dose by fluorospectrophotometric analysis; type: functional; conditions: 1344 h
Mus musculus [21] = test: Reno-protective activity in STZ-induced Kunming mouse model of diabetes assessed as urinary total protein excretion at 160 mg/kg, po administered daily via gavage for 8 weeks and measured at week 8 relative to control; type: functional
Mus musculus [22] = test: Antidiabetic activity in STZ-induced Kunming mouse model of diabetes assessed as reduction in blood glucose level at 80 mg/kg, po administered daily via gavage for 8 weeks and measured at week 6; type: functional; conditions: 1008 h, time 6 weeks
Rattus norvegicus = organism: Rattus norvegicus; test: Selectivity index, ratio of IC50 for Wistar rat kidney ALR1 to IC50 for Wistar rat lens ALR2; in short: as §2
Mus musculus [23] = test: Reno-protective activity in STZ-induced Kunming mouse model of diabetes assessed as urinary total protein excretion at 80 mg/kg, po administered daily via gavage for 8 weeks and measured at week 8 relative to control; type: functional
[24] = molecular target: Aldo-keto reductase family 1 member B1 (Rattus norvegicus, UniProt P07943); test: Inhibition of Wistar rat lens ALR2 assessed as reduction in NADPH oxidation using D,L-glyceraldehyde and NADPH as substrate preincubated for 10 mins followed by substrate addition and measured for 4 mins by spectrophotometric analysis; type: tissue-based

Question: For COc1cc(/C=C/c2cccc3c2oc(=O)n3CC(=O)O)ccc1O, which inhibition in vivo at 160 mg/kg (Mus musculus [1]) is on record?
Answer: The inhibition in vivo at 160 mg/kg was 20%.

Question: What about the inhibition in vivo at 80 mg/kg (Mus musculus [2]) of the same compound?
Answer: The inhibition in vivo at 80 mg/kg was 54%.

Question: And the Activity (Mus musculus [3])?
Answer: The Activity was 38%.

Question: And the inhibition in vivo at 80 mg/kg (Mus musculus [4])?
Answer: The inhibition in vivo at 80 mg/kg was 67%.

Question: What about the inhibition in vivo at 80 mg/kg (Mus musculus [5]) of the same compound?
Answer: Its inhibition in vivo at 80 mg/kg is 24%.

Question: And the Activity (Mus musculus [6])?
Answer: The Activity was “Active”.

Question: What about the Activity (Mus musculus [7]) of the same compound?
Answer: The Activity was “Active”.

Question: And the inhibition [8]?
Answer: Its inhibition is “Active”.

Question: And the Activity (Mus musculus [9])?
Answer: Its Activity is 78%.

Question: And the Activity (HEK-293T)?
Answer: Its Activity is “Non-Toxic”.

Question: What about the inhibition in vivo at 80 mg/kg (Mus musculus [10]) of the same compound?
Answer: The inhibition in vivo at 80 mg/kg was 16%.

Question: What about the Activity (Mus musculus [11]) of the same compound?
Answer: Its Activity is “inactive”.

Question: And the inhibition in vivo at 160 mg/kg [12]?
Answer: Its inhibition in vivo at 160 mg/kg is 18%.

Question: What about the inhibition in vivo at 160 mg/kg (Mus musculus [13]) of the same compound?
Answer: The inhibition in vivo at 160 mg/kg was 35%.

Question: What about the inhibition in vivo at 80 mg/kg (Mus musculus [14]) of the same compound?
Answer: Its inhibition in vivo at 80 mg/kg is 18%.

Question: And the Activity (Brain)?
Answer: The Activity was “Active”.

Question: And the inhibition [15]?
Answer: The inhibition was “Active”.

Question: And the Ratio IC50 [16]?
Answer: The Ratio IC50 was 15.

Question: What about the inhibition in vivo at 80 mg/kg (Mus musculus [17]) of the same compound?
Answer: The inhibition in vivo at 80 mg/kg was 9%.

Question: And the Activity (Mus musculus [18])?
Answer: Its Activity is 210%.

Question: And the Activity (Mus musculus [19])?
Answer: The Activity was “Active”.

Question: And the inhibition in vivo at 80 mg/kg [20]?
Answer: The inhibition in vivo at 80 mg/kg was 19%.

Question: And the Activity (Mus musculus [21])?
Answer: The Activity was 58%.

Question: And the inhibition in vivo at 80 mg/kg (Mus musculus [22])?
Answer: The inhibition in vivo at 80 mg/kg was 19%.

Question: And the Ratio IC50 (Rattus norvegicus)?
Answer: Its Ratio IC50 is 710.

Question: What about the Activity (Mus musculus [23]) of the same compound?
Answer: The Activity was 53%.

Question: And the pIC50 [24]?
Answer: The pIC50 was 8.16.
